Rows were chosen to be rich in hits. Some 2.2% of all compounds tested hit in one or more screens of this group.
PfGluPho inh: PfG6PD (Plasmodium falciparum) enzyme inhibition; AID 504690; PfGluPho enzyme, NADPH resazurin-diaphorase fluorescence; hit rate 0.78% among 350,000; inhibition, % at 20 µM;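 active means inhibition reaching at least a set limit at 20 µM in the primary screen, cut at about 59% in these data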;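 further: 0% = DMSO wells with substrate and 100% = DMSO wells lacking glucose-6-phosphate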
PfM18AAP inh-1: PfM18AAP enzyme inhibition; recombinant PfM18AAP, H-Glu-NHMec fluorogenic cleavage; inhibition, % at 7.35 µM; hit rate 1.2% among 290,000; AID 1822;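 active means inhibition above the campaign mean inhibition over all tested compounds plus 3 SD, cut at about 28% in these data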;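 further: 0% = plate median of test compound wells and 100% = 2 mM ZnCl2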
Neddyl block: inhibitors of human cullin neddylation; P61081+Q13564; TR-FRET cullin neddylation, biochemical; inhibition, % at 25 µM; hit rate 0.58% among 360,000; AID 651699; in the data active means inhibition above about 36%
HKDC1 inhibitor: HKDC1 (human) hexokinase inhibition | Q2TB90 | recombinant HKDC1, G6PDH/diaphorase resazurin coupled fluorescence | inhibition, % at 20 µM | hit rate 0.16% among 340,000 | AID 493160;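 active means inhibition above about 35% when tested at 20 µM, limit read from the data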;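 further: plate controls were DMSO wells with enzyme for no effect and DMSO wells lacking enzyme for full effect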
Target sequence (Q2TB90 whole entry, looked up): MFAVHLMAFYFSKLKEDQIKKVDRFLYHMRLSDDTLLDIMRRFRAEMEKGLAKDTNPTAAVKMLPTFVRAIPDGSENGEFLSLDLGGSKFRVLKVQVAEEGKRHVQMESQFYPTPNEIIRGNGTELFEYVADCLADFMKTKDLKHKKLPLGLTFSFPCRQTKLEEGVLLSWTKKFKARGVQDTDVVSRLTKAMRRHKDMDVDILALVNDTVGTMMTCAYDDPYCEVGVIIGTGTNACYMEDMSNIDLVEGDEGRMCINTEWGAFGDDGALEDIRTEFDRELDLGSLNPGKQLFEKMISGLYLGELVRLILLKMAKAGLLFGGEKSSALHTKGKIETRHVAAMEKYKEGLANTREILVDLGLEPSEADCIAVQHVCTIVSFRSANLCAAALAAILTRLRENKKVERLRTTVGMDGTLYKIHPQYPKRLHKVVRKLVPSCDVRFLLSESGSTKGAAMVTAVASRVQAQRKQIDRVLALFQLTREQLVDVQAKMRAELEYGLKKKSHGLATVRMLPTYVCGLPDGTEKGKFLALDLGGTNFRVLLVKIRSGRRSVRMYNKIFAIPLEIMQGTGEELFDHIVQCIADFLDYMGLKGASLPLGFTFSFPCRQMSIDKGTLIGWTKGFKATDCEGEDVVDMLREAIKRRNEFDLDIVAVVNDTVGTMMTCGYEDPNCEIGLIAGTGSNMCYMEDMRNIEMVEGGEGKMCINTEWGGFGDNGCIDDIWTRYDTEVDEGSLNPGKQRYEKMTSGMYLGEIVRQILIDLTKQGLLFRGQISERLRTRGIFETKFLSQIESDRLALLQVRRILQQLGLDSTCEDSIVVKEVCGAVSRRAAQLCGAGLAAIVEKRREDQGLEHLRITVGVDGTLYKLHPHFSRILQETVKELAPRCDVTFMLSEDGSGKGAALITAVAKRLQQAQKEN
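Test system: HK5 enzyme. Quantity: 5 µg/mL HK5 final. Reagent: glucose and ATP substrates. Schedule: 90 min reaction incubation at room temperature, dark. Technique: resazurin-to-resorufin fluorescence via G6PDH and diaphorase coupling, 525/613 nm. Control set: DMSO wells with and without enzyme mix.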
PfM18AAP inh-2: confirmation of Plasmodium falciparum M18 aspartyl aminopeptidase inhibitors; shares compounds with PfM18AAP inh-1; recombinant PfM18AAP, H-Glu-NHMec fluorogenic cleavage; inhibition, % at 7.35 µM; hit rate 28% among 2,400;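 active means mean inhibition over replicate wells above the hit cutoff set for the earlier primary screen, cut at about 29% in these data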;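 further: 0% = median of test compound wells and 100% = 2 mM ZnCl2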
CTSL1 confirm: Cathepsin L (human) inhibition, confirmation. shares compounds with PfM18AAP inh-1. purified cathepsin L1, Z-Leu-Arg-MCA fluorescence. inhibition, % at 5.96 µM. 2,400 tested, under 10 active. AID 2178;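 active means average inhibition across replicates above the hit cutoff set in the earlier primary screen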;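 further: 0% = median of test compound wells and 100% = Z-Phe-Ala-diazomethylketone 1 µM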
PfGluPho conf: PfG6PD inhibition, single-dose confirmed. shares compounds with PfGluPho inh. recombinant PfGluPho, NADPH-diaphorase-resazurin fluorescence. inhibition, % at 20 µM. hit rate 34% among 2,400. AID 504753;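 active means inhibition of at least 50% at 20 µM in any single replicate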;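 further: 0% = DMSO with substrate and 100% = DMSO lacking glucose-6-phosphate substrate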
Diaph ctr 10uM: counter-screen for P. falciparum G6PD inhibitors: diaphorase inhibitors, oxidizers. shares compounds with PfGluPho inh. diaphorase-coupled resazurin reduction, fluorescence, NADPH 10 uM. inhibition, % at 20 µM. hit rate 39% among 820. AID 504862;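 active means average inhibition reaching 50% or more with the compound at 20 µM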;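 further: resorufin red fluorescence formed as diaphorase reduces resazurin using NADPH; 0% = DMSO with enzyme and 100% = DMSO without enzyme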
Diaphorase 30uM: diaphorase inhibition or oxidation at 30 uM NADPH. shares compounds with PfGluPho inh. Diaphorase/resazurin coupled assay, resorufin fluorescence. inhibition, % at 20 µM. hit rate 29% among 820;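 active means inhibition averaging 50% or more, tested at 20 µM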;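 further: 0% = DMSO with enzyme and 100% = DMSO wells lacking diaphorase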
Starred values were filed as active, the others as inactive; . = no result given.

SMILES	PfGluPho inh	PfM18AAP inh-1	Neddyl block	HKDC1 inhibitor	PfM18AAP inh-2	CTSL1 confirm	PfGluPho conf	Diaph ctr 10uM	Diaphorase 30uM
CCCCN1CC(COCc2ccccc2)Oc2cccc(Oc3ccc(C)cc3)c2S1(=O)=O (stereo unspecified)	10	.	9	-2	.	.	.	.	.
COc1cccc(C2C(C#N)=C(N)N(N(C)C)C3=C2C(=O)CCC3)c1 (stereo unspecified)	5	8	0	2	.	.	.	.	.
C=Cc1ccc2c(c1)N(C)C(=C)S2	54	47*	2	-7	-5	5	.	.	.
CC(=O)c1cnc(N(C)C)s1	0	-4	1	-7	.	.	.	.	.
COc1ccccc1N(CC(=O)Nc1ccccc1C(F)(F)F)S(=O)(=O)c1cccs1	-6	.	1	2	.	.	.	.	.
O=C(CCc1ccc(O)c(O)c1)N/N=C/c1cc2c(cc1[N+](=O)[O-])OCO2	68*	76*	-20	17	51*	-1	65*	33	17
O=C(CCCN1C(=O)c2ccccc2C1=O)N1CCc2ccccc2C1	-15	-14	-11	2	.	.	.	.	.
COc1cc(/C=C2\NC(=S)N(C)C2=O)ccc1O	23	36*	-47	-7	16	4	.	.	.
CC(C)(C)NC(=O)NC(=O)CN1c2cccc3cccc(c23)S1(=O)=O	-2	-1	35	5	.	.	.	.	.
Cc1nc2nc(SCc3ccccc3)[nH]n2c(=O)c1C	18	-2	5	2	.	.	.	.	.
COc1ccc(-c2nc3ccccc3c(=O)n2NC(=S)N(C)C)cc1	80*	36*	-5	-19	33*	2	44	.	.
CN=c1scc(C)n1/N=C/c1ccc(O)c(O)c1O	88*	47*	-36	17	22	-5	78*	35	39
CC(C)OCCCNC(=S)Nc1ccc(S(N)(=O)=O)cc1	61*	49*	2	-2	11	-2	44	.	.
Cc1ccc2ccc(C(Nc3ccccn3)c3ccccc3)c(O)c2n1 (stereo unspecified)	-16	18	24	-22	.	.	.	.	.
CCOC(=O)C1=C(C)Nc2ccccc2N/C1=N\S(=O)(=O)c1ccccc1	-24	.	-7	0	.	.	.	.	.
CC12CC(NC(=O)N1c1cccc(C(=O)Nc3ncn[nH]3)c1)c1ccccc1O2 (stereo unspecified)	0	43*	4	3	50*	-7	.	.	.
Clc1cccc(-c2nc3nc4ccccc4nc3n2Cc2ccccc2)c1	10	-3	27	-11	.	.	.	.	.
N#Cc1ccc(NC(=O)C2=COCCO2)cc1	-9	.	2	-3	.	.	.	.	.
O=C(CNC(=O)c1ccccc1)NCCc1ccc(O)c(O)c1	.	84*	10	.	73*	-5	.	.	.
Cc1cc(=O)n2nc(N3CCCC(C(=O)NC4CCCCC4C)C3)sc2n1 (stereo unspecified)	-2	2	4	-1	.	.	.	.	.
COc1cc(OC)cc(C(=O)NCC(=O)N2CCN(c3ccc(O)cc3)CC2)c1	60*	36*	3	2	-25	-3	43	.	.
COc1ccc(Br)cc1CNc1ccc(O)cc1	68*	42*	-4	13	-24	-3	38	.	.
CN(C(=O)COC(=O)c1ccc(Cl)s1)C1(C#N)CCCCC1	-14	.	2	-1	.	.	.	.	.
COc1cc(/C=N/Nc2nncn2N)ccc1OCc1c(C)no[n+]1[O-]	82*	51*	-13	3	-6	5	63*	34	24
CN(C)C(=S)Nc1nc2ccccc2s1	50	46*	3	-6	-15	5	.	.	.
Cc1nn(-c2ccccc2)c(Cl)c1C(=O)NCC1CCCO1 (stereo unspecified)	-3	.	-5	-4	.	.	.	.	.

Source: PubChem BioAssay
